# Experimental data reported in PubChem BioAssay AID602424 (Sanford-Burnham Center for Chemical Genomics, 2012).
# Active and inactive are the calls of the source.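 Rule for the calls: active = IC50 at or below 20 µM; inactive = the rest.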
# Biological target: Glucose-6-phosphate 1-dehydrogenase (Homo sapiens) (UniProt P11413)
# Test: human G6PD enzyme inhibition selectivity, SAR follow-up, selectivity assay for PfG6PD antimalarial inhibitor project, biochemical, fluorescence, dose response, set 4 (AID 602424)
# Conditions: recombinant human G6PD, NADPH-diaphorase-resazurin fluorescence
# Procedure, shortened: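 System: Human glucose-6-phosphate dehydrogenase enzyme (hG6PD) | Reagent: 320 µM glucose-6-phosphate substrate plus 6 µM NADP cofactor | Medium: Tris buffer pH 7.5, 3.3 mM MgCl2, 0.005% Tween 20 | Control set: no-substrate wells as low control | Timing: 90 min dark incubation, room temperature | Signal: Diaphorase-coupled resazurin fluorescence from NADPH, excitation 530 nm, emission 590 nm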
# Glucose-6-phosphate 1-dehydrogenase (Homo sapiens), sequence (P11413 whole entry, looked up): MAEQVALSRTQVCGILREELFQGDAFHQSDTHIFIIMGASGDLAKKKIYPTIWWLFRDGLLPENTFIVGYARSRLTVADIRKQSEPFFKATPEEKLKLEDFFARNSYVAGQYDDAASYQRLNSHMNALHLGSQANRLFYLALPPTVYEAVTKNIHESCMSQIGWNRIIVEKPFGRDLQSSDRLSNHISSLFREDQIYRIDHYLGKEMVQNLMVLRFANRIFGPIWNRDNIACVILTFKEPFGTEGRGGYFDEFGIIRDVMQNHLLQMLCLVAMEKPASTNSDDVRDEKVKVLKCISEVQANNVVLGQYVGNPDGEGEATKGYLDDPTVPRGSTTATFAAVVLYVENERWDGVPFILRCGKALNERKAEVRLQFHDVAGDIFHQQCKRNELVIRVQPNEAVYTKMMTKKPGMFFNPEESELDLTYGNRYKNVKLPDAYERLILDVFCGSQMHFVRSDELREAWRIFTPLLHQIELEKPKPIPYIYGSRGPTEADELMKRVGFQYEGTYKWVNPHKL
row,SMILES,IC50
1,CCCCCCN1CCCC1CNC(=O)c1ccc2c(c1)NC(=O)c1ccccc1S2 (configuration not stated),> 80 µM (inactive)
2,CCN1CCCCC1CNC(=O)c1ccc2c(c1)NC(=O)c1ccccc1S2 (configuration not stated),> 80 µM (inactive)
3,CCCN1CCC[C@@H]1CNC(=O)c1ccc2c(c1)NC(=O)c1ccccc1S2,> 80 µM (inactive)
4,CCN1CCC[C@@H]1CNC(=O)c1ccc2c(c1)NC(=O)c1cc(F)ccc1S2,> 80 µM (inactive)
5,O=C(NC[C@H]1CCCN1)c1ccc2c(c1)NC(=O)c1ccccc1S2,> 80 µM (inactive)
6,CCN1CCC[C@@H]1CNC(=O)c1ccc2c(c1)NC(=O)c1cccc(C)c1S2,> 80 µM (inactive)
7,CCN1CCC(NC(=O)c2ccc3c(c2)NC(=O)c2ccccc2S3)C1 (configuration not stated),> 80 µM (inactive)
8,O=C(NCC1CCCCN1)c1ccc2c(c1)NC(=O)c1ccccc1S2 (configuration not stated),> 80 µM (inactive)
9,CCCN1CCC(NC(=O)c2ccc3c(c2)NC(=O)c2ccccc2S3)C1 (configuration not stated),> 80 µM (inactive)
10,CCN1CCC[C@@H]1CNC(=O)c1ccc2c(c1)NC(=O)c1ccc(F)cc1S2,> 80 µM (inactive)
11,CN1CCC(NC(=O)c2ccc3c(c2)NC(=O)c2ccccc2S3)C1 (configuration not stated),> 80 µM (inactive)
12,CCCN1CCCCC1CNC(=O)c1ccc2c(c1)NC(=O)c1ccccc1S2 (configuration not stated),> 80 µM (inactive)
13,CCN1CCC[C@@H]1CNC(=O)c1ccc2c(c1)NC(=O)c1ccccc1N2,> 80 µM (inactive)
14,CCN1CCC[C@@H]1CNC(=O)c1ccc2c(c1)NC(=O)c1cc(C)ccc1S2,> 80 µM (inactive)
15,CCCCN1CCCC1CNC(=O)c1ccc2c(c1)NC(=O)c1ccccc1S2 (configuration not stated),> 80 µM (inactive)
16,CN1CCCCC1CNC(=O)c1ccc2c(c1)NC(=O)c1ccccc1S2 (configuration not stated),> 80 µM (inactive)
17,CN1CCCC1CNC(=O)c1ccc2c(c1)NC(=O)c1ccccc1S2 (configuration not stated),> 80 µM (inactive)
